Laboratory results from publication PMC7658073 (Clinical Pharmacokinetics, 2020).
Read-outs that look alike come from different tables or passages of the source. Marks after values point to notes of the source that are not given here.

Assays:
Human mass balance study = assay type: in vivo; conditions: 14C-labeled vericiguat 5 mg oral
How it was run: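 Open-label, non-randomized, non-placebo-controlled study in six healthy male volunteers. Single oral solution of 5 mg [14C]-labelled test compound given fasting. Urine and feces collected up to 336 h and total radioactivity measured as % of dose, summarized descriptively as mean (range). Plasma components expressed as share of total radioactivity AUC.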

[1] = Phase I DDI study with rifampicin; assay type: in vivo, human
How it was run: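 Non-randomized, non-blinded, fixed-sequence study in healthy men. Test compound 10 mg single oral dose, fed, alone and then with rifampicin 600 mg QD orally for 9 days (pre- and co-treatment).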

OATP1B1 = target: T1, OATP1B1 (Homo sapiens, UniProt Q9Y6L6); assay: Substrate properties towards OATP1B1; assay type: in vitro ADME
T1 sequence (Q9Y6L6 1-691): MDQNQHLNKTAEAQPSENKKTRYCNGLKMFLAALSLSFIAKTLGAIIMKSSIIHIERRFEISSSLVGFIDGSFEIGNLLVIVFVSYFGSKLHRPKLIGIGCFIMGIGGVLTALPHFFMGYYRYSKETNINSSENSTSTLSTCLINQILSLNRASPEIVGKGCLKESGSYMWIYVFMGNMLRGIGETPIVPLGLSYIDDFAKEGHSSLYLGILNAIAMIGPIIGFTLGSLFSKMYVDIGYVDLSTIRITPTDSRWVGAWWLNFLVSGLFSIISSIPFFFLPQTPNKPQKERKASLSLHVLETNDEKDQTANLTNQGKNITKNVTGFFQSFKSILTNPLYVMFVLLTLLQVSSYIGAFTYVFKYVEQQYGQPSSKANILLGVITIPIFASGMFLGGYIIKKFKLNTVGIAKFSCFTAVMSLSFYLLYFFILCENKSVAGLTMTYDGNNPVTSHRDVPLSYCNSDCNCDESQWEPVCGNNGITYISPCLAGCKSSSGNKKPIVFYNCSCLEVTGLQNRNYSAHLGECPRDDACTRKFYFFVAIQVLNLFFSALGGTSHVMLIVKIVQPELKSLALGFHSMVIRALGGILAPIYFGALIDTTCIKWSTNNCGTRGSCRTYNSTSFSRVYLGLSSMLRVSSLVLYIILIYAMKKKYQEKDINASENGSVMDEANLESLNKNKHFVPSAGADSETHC

MATE1 = target: T2, MATE1 (Homo sapiens, UniProt Q96FL8); assay: Inhibitory potency towards MATE1; assay type: in vitro ADME
T2 sequence (Q96FL8 1-570): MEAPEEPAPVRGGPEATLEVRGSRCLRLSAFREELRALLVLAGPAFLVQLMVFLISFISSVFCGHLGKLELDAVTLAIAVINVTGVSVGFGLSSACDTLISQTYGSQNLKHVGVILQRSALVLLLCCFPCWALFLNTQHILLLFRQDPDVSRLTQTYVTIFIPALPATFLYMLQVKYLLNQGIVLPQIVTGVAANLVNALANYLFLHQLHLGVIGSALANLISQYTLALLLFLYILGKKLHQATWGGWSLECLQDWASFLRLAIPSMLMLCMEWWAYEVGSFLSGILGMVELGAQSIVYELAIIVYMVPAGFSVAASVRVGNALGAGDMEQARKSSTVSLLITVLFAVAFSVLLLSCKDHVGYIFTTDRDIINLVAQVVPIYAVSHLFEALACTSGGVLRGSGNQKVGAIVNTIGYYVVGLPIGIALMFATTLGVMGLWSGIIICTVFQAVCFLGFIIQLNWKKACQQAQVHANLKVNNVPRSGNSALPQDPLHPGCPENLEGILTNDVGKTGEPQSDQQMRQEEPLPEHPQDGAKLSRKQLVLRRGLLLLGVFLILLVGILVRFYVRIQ

[2] = target: T3, organic cation transporter 1 (Homo sapiens, UniProt O15245); assay: Inhibitory potency towards OCT1; assay type: in vitro ADME
T3 sequence (O15245 1-554): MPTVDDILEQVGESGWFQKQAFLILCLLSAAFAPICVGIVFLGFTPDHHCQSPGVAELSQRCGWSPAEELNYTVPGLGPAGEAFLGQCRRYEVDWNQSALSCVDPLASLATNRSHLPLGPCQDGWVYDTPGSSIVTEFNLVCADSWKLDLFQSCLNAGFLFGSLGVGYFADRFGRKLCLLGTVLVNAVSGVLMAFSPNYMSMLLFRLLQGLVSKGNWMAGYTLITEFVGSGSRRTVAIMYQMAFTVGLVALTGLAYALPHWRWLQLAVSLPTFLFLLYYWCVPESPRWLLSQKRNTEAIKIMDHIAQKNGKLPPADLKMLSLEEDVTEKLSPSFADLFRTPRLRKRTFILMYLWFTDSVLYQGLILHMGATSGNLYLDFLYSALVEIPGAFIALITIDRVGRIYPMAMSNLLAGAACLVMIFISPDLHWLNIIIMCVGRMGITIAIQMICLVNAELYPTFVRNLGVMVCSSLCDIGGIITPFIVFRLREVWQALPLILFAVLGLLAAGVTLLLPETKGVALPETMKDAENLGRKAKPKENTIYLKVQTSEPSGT

[3] = pKa and pH-dependent solubility; assay type: physicochemical
[4] = ref data on file, cited from earlier work
[5] = cited from earlier work
[6] = % of dose, listed as vericiguat
[7] = with rifampicin 600 mg QD vs vericiguat 10 mg SD alone, fed
[8] = following a 10-mg dose once daily

Share of total radioactivity AUC in human plasma (Human mass balance study): 27% | Excretion in feces (range) (Human mass balance study; % of dose): 42.6 (38.3–46.5) % | Excretion in urine (range) (Human mass balance study; % of dose): 9.0 (6.1–16.1) % | Total excretion of analyte (urine plus feces) (range) (Human mass balance study; % of dose): 51.6 (46.0–62.6) % | Excretion in feces (range) (Human mass balance study; [6]): 43% | Excretion in urine (range) (Human mass balance study; [6]): 9.0% | Radioactivity excreted via feces (Human mass balance study; % of dose, mean (range)): 45.2 (40.1–49.9) % | Radioactivity excreted via urine (Human mass balance study; % of dose, mean (range)): 53.1^b (49.9–56.1) % | Decrease in Cmax of vericiguat ([1]; pre- and co-treatment with rifampicin): 9% | Decrease in AUC of vericiguat ([1]; pre- and co-treatment with rifampicin 600 mg once daily): 29% | AUC of vericiguat, point estimate of treatment ratio [1, 7]: 0.713 | Cmax of vericiguat, point estimate of treatment ratio [1, 7]: 0.914 | Substrate of OATP1B1 (OATP1B1): not a substrate | IC50 (MATE1): > 10 µM | IC50 [2]: > 50 µM | pKa [3]: 4.7
Compound: COC(=O)Nc1c(N)nc(-c2nn(Cc3ccccc3F)c3ncc(F)cc23)nc1N [Vericiguat]
pH dependence of solubility [3]: lower in neutral conditions compared with acidic conditions | Projected unbound inlet Cmax [4, 8]: 30 nM | Unbound Cmax [4, 8]: approximately 0.02 µM | Unbound Cmax ([4]; multiple-dose oral 10 mg once daily in patients with HFrEF): approximately 0.02 µM | Cmax ([4]; read-out: Total Cmax, following a 10-mg dose once daily): ~800 nM | Increase in AUC after administration with food compared to without ([5]; vericiguat alone): approximately 44% | Increase in Cmax after administration with food compared to without ([5]; vericiguat alone): ~41% | Geometric coefficient of variation in AUC ([5]; with food): 19% | Oral bioavailability ([5]; with food): 93% | Geometric coefficient of variation in AUC ([5]; without food): 41%
